Converted amounts (≈) assume the structure as drawn.
Columns and labels:
Escherichia coli = test: Antibacterial activity against Escherichia coli after 24 hrs by liquid growth inhibition assay; format: functional
How it was run: (§1)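 Liquid growth inhibition (NCCLS-based broth method). Compounds dissolved in DMSO and liquid medium, incubated with bacteria at 2 × 10^8 cells/mL in PB medium (Bacto-tryptone 1%, NaCl 0.5%, pH 7.5), 35 °C, 24 h, constant agitation. Triplicate wells. Growth read as absorbance at 620 nm; MIC taken as lowest concentration inhibiting growth.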

Micrococcus luteus = test: Antibacterial activity against Micrococcus luteus after 24 hrs by liquid growth inhibition assay; format: functional; how it was run: as §1

CC(=O)NCCc1c2c(c3nccc4c3c1Nc1ccccc1-4)NC(=O)CS2 [SHERMILAMINE B]
MIC (Escherichia coli): 2 µM (≈ 0.781 µg/mL)
MIC (Micrococcus luteus): 8 µM (≈ 3.12 µg/mL)

NCCc1c2c(c3nccc4c3c1Nc1ccccc1-4)NC(=O)CS2
MIC (Escherichia coli): 1.1 µM (≈ 0.383 µg/mL)
MIC (Micrococcus luteus): 4.5 µM (≈ 1.57 µg/mL)

GENTAMICIN
MIC (Escherichia coli): 0.08 µM
MIC (Micrococcus luteus): 0.02 µM

N=C1C2=C(NCCC2=O)c2nccc3c2c1nc1ccc(O)cc13 [CYSTODIMINE B]
MIC (Escherichia coli): 2.6 µM (≈ 0.822 µg/mL)
MIC (Micrococcus luteus): 10.5 µM (≈ 3.32 µg/mL)

O=C1c2cccnc2-c2nccc3c2c1nc1ccccc13 [ASCIDIDEMIN]
MIC (Escherichia coli): 0.2 µM (≈ 0.0567 µg/mL)
MIC (Micrococcus luteus): 0.3 µM (≈ 0.085 µg/mL)

CC(=O)NCCc1c2c3c(ccnc3c3ncsc13)-c1ccccc1N2 [KUANONIAMINE D]
MIC (Escherichia coli): 2.2 µM (≈ 0.793 µg/mL)
MIC (Micrococcus luteus): 17.4 µM (≈ 6.27 µg/mL)

O=C1c2c(O)ccnc2-c2nccc3c2c1nc1ccccc13
MIC (Escherichia coli): 2.6 µM (≈ 0.778 µg/mL)
MIC (Micrococcus luteus): 10.5 µM (≈ 3.14 µg/mL)

NCCc1c2c3c(ccnc3c3ncsc13)-c1ccccc1N2
MIC (Escherichia coli): 2.5 µM (≈ 0.796 µg/mL)
MIC (Micrococcus luteus): 2.5 µM (≈ 0.796 µg/mL)

N=C1C2=C(NCCC2=O)c2nccc3c2c1nc1ccccc13 [CYSTODIMINE A]
MIC (Escherichia coli): 1.2 µM (≈ 0.36 µg/mL)
MIC (Micrococcus luteus): 2.4 µM (≈ 0.721 µg/mL)
